Assay results from ChEMBL document CHEMBL1687720 (Antimicrob Agents Chemother, 2009).

Legend:
[1] = tested on: Plasmodium falciparum; assay: Downregulation of thioredoxin peroxidase mRNA level in Plasmodium falciparum 3D7 trophozoites at 126 nM after 18 hrs by RT-qPCR analysis relative to untreated control; type: functional
How it was run: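 P. falciparum 3D7 trophozoites are exposed to 126 nM compound for 12, 15 or 18 h, then harvested by saponin lysis at 37°C. RNA is extracted and reverse-transcribed, and transcripts are quantified by real-time PCR in quadruplicate. Analysis uses ΔΔCT with 18S rRNA as reference (LDH also checked), expressed as % of untreated control.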

[2] = tested on: Plasmodium berghei; assay: Antimalarial activity against Plasmodium berghei infected in mouse assessed as reduction in parasite load at 10 mg/kg for 4 days treated postinfection measured on day 9; type: functional; set-up: scale not given: the % may be the effect or the level left
How it was run: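 Murine P. berghei model; compound given subcutaneously at 10 mg/kg for 4 days postinfection; parasitemia compared with untreated controls (n = 13 per group) on days 4, 7 and 9; significance by Fisher's exact test.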

[3] = tested on: A549; assay: Effect on thioredoxin reductase expression in human A549 cells assessed as transcript level at 24 nM after 24 hrs by RT-qPCR analysis relative to untreated control; type: functional; details: in the assay text read “24 µM” for “24 nM”
How it was run: (§1)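 A549 cells are seeded at 2.5 × 10^5 per 25-cm2 well. At 40–45% confluence they are treated for 24 h with 166 or 662 μM, 158 or 315 μM, or 5 or 24 μM compound; controls receive <5% DMSO. Total RNA is DNase-treated and qRT-PCR is run in quadruplicate. Values are normalized to GAPDH and given as % of untreated control.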

[4] = tested on: A549; assay: Cytotoxicity against human A549 cells after 24 hrs by Trypan blue assay; details: a549, 24 h
[5] = tested on: A549; assay: Inhibition of glutathione peroxidase in human A549 cells assessed as enzyme activity at 24 µM after 24 hrs relative to untreated control; set-up: scale not given: the % may be the effect or the level left
[6] = tested on: A549; assay: Effect on glutathione peroxidase expression in human A549 cells assessed as transcript level at 166 nM after 24 hrs by RT-qPCR analysis relative to untreated control; type: functional; details: in the assay text read “166 µM” for “166 nM”; how it was run: as §1
[7] = tested on: A549; assay: Effect on glutathione peroxidase expression in human A549 cells assessed as transcript level at 662 nM after 24 hrs by RT-qPCR analysis relative to untreated control; type: functional; details: in the assay text read “662 µM” for “662 nM”; how it was run: as §1
[8] = tested on: A549; assay: Effect on glutathione S-transferase expression in human A549 cells assessed as transcript level at 166 nM after 24 hrs by RT-qPCR analysis relative to untreated control; type: functional; details: in the assay text read “166 µM” for “166 nM”; how it was run: as §1
[9] = tested on: A549; assay: Inhibition of glutathione peroxidase in human A549 cells assessed as enzyme activity at 662 µM after 24 hrs relative to untreated control; set-up: scale not given: the % may be the effect or the level left
[10] = molecular target: T1, Thioredoxin reductase (Homo sapiens, UniProt Q16881+Q9NNW7+Q86VQ6); assay: Inhibition of thioredoxin reductase in human A549 cells assessed as enzyme activity at 662 µM after 24 hrs by DTNB assay relative to untreated control; set-up: scale not given: the % may be the effect or the level left
[11] = tested on: Plasmodium falciparum; assay: Antiplasmodial activity against chloroquine-resistant Plasmodium falciparum K1 in presence of chloroquine; type: functional
[12] = tested on: A549; assay: Inhibition of glutathione S-transferase in human A549 cells assessed as enzyme activity at 166 µM after 24 hrs relative to untreated control; set-up: scale not given: the % may be the effect or the level left
[13] = tested on: A549; assay: Inhibition of glutathione S-transferase in human A549 cells assessed as enzyme activity at 662 µM after 24 hrs relative to untreated control; set-up: scale not given: the % may be the effect or the level left
[14] = tested on: A549; assay: Effect on thioredoxin reductase expression in human A549 cells assessed as transcript level at 166 nM after 24 hrs by RT-qPCR analysis relative to untreated control; type: functional; details: in the assay text read “166 uM” for “166 nM”; how it was run: as §1
[15] = molecular target: T1, Thioredoxin reductase; assay: Inhibition of thioredoxin reductase in human A549 cells assessed as enzyme activity at 158 µM after 24 hrs by DTNB assay relative to untreated control; set-up: scale not given: the % may be the effect or the level left
[16] = tested on: A549; assay: Inhibition of glutathione peroxidase in human A549 cells assessed as enzyme activity at 158 µM after 24 hrs relative to untreated control; set-up: scale not given: the % may be the effect or the level left
[17] = molecular target: T2, Glutathione reductase, mitochondrial (Homo sapiens) (UniProt P00390); assay: Inhibition of glutathione reductase in human A549 cells assessed as enzyme activity at 315 µM after 24 hrs relative to untreated control; set-up: scale not given: the % may be the effect or the level left
T2 sequence (whole entry): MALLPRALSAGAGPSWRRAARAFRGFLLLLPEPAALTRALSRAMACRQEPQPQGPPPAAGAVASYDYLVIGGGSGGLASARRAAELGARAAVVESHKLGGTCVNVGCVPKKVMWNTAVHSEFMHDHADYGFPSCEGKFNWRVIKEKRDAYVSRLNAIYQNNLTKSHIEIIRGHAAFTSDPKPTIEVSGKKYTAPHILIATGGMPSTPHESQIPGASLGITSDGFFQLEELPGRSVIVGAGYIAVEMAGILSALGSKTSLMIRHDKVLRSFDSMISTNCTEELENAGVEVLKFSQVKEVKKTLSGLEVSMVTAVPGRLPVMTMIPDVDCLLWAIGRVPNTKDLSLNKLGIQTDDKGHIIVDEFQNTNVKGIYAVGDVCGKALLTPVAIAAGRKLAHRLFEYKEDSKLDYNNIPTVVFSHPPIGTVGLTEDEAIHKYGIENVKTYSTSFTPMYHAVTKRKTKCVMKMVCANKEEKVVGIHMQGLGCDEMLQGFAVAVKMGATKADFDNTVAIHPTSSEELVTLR

[18] = tested on: A549; assay: Inhibition of glutathione peroxidase in human A549 cells assessed as enzyme activity at 315 µM after 24 hrs relative to untreated control; set-up: scale not given: the % may be the effect or the level left
[19] = tested on: A549; assay: Effect on glutathione peroxidase expression in human A549 cells assessed as transcript level at 315 nM after 24 hrs by RT-qPCR analysis relative to untreated control; type: functional; details: in the assay text read “315 µM” for “315 nM”; how it was run: as §1
[20] = molecular target: T2, Glutathione reductase, mitochondrial (Homo sapiens); assay: Inhibition of glutathione reductase in human A549 cells assessed as enzyme activity at 158 µM after 24 hrs relative to untreated control; set-up: scale not given: the % may be the effect or the level left

In the case of `O=c1oc2c(O)c(O)c(O)c3c(=O)oc4c(O)c(O)c(O)c1c4c23` [CORULEOELLAGIC ACID], the Activity [1] is reported as 19%, the Activity [2] is reported as 50% and the Activity [3] is reported as 73%. For the same compound, the Activity [4] was “Non-toxic” and the Activity [5] was 78%.
With `O=c1oc2c(O)c(O)cc3c(=O)oc4c(O)c(O)cc1c4c23` [ELLAGIC ACID] the Activity [6] was 109%, the Activity [7] was 150% and the Activity [8] was 122%. It also gave an Activity [9] of 125%, an Activity [10] of 77% and an FIC50 [11] of 1. The Activity [12] was 109%, the Activity [13] was 101% and the Activity [14] was 115%.
Work on `O=c1oc2c(O)c(O)c(O)c3c(=O)oc4c(O)c(O)cc1c4c23` [FLAVELLAGIC ACID] yielded an Activity [15] of 91%, an Activity [16] of 122% and an Activity [17] of 119%. It also gave an Activity [18] of 112%, an Activity [19] of 77% and an Activity [20] of 87%.
